In the library only some 3.2% were active in any assay of this set; here they are far more common.
Mcl1 Noxa PPI = Mcl-1/Noxa interaction inhibition. Q07820. AID 1022. TR-FRET Mcl-1/Noxa peptide binding, 2 h. 1.5% of 220,000 active. inhibition, % at 21.7 µM;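 active = compounds that cut the protein-peptide binding signal by more than 50% relative to plate controls in a single-dose test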;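 note: His-tagged Mcl-1 with rhodamine Noxa BH3 peptide and terbium anti-His antibody; 0% = Mcl-1 plus Noxa peptide wells and 100% = peptide-only wells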
Hck-Nef inh = inhibitors of human Hck kinase activated by Nef; P08631; Recombinant Hck-YEEI plus Nef, Z-Lyte FRET kinase assay; inhibition, % at 20 µM; 0.68% of 220,000 active;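 active = Hck-Nef kinase inhibition above about 50%, limit read from the data; inactive = inhibition below that limit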;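 note: 0% = DMSO with Hck plus Nef and 100% = Hck alone without Nef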
Target sequence (P08631 whole entry, looked up): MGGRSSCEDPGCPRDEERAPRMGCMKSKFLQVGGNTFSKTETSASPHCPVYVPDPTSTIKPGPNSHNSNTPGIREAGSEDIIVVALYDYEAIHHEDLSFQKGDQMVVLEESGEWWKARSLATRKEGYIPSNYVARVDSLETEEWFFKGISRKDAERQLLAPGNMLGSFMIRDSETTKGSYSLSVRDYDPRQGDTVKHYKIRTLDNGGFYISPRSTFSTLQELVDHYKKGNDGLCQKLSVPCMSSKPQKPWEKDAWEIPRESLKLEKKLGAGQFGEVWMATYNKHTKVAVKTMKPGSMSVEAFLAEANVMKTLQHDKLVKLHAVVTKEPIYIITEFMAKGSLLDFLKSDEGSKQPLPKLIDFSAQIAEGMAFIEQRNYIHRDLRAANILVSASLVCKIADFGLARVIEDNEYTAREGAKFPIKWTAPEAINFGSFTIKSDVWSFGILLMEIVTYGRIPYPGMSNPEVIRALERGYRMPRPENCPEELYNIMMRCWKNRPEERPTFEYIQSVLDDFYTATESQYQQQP
14-3-3 Bad PPI = disrupts binding of bovine 14-3-3 zeta to phospho-Bad peptide. P63103. inhibition, % at 21.7 µM. TR-FRET 14-3-3zeta/Dy647-pBad peptide displacement, 1 h. 0.71% of 220,000 active;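 active = inhibition above about 70%, limit read from the data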;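 note: 0% = full 14-3-3 plus peptide FRET controls and 100% = background without 14-3-3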
Mcl1 Bid PPI = disrupts binding of human Mcl-1 to Bid peptide; Q07820; TR-FRET Mcl-1/Bid-Dy647 peptide binding, 1536-well; inhibition, % at 21.7 µM; 0.97% of 220,000 active;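 active = compounds that cut the binding signal by more than half at the single screening dose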;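 note: His-tagged Mcl-1 with europium anti-His antibody binding Bid BH3 peptide; 0% = Mcl-1 plus peptide wells and 100% = peptide-only wells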
Biofilm kill mix = mixtures killing C. albicans biofilm; C. albicans biofilm persisters + clotrimazole, fluorescence viability; primary screen in compound mixtures of four per well; inhibition, % at 7.6 µM; 0.02% of 120,000 active;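 active = inhibition above 30.3% in the primary screen of four-compound pools, then above 30% when the compound was retested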;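 note: compounds exposed to preformed 24 h biofilms for 48 h; 0% = untreated biofilm control and 100% = clotrimazole plus chlorhexidine kill blank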
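Test system: C. albicans biofilms. Buffer or medium: RPMI/MOPS medium, pH 7.0. Timing: 48 h compound exposure at 37 °C. Technique: Alamar Blue fluorescence. Evaluation: percent inhibition of biofilm viability.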
Mcl-1 Bim block = disrupts Bim peptide binding to human Mcl-1. Q07820. Bead-based flow cytometry, Bim peptide-Mcl-1 binding. inhibition, % at 10 µM. 0.1% of 190,000 active. AID 1009; in the data active = inhibition above about 40%;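 note: 0% = no compound tracer wells and 100% = peptide blocker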
Hck Nef conf = Hck-Nef kinase inhibition, confirmation; shares compounds with Hck-Nef inh; Recombinant Hck-YEEI:Nef, Z-Lyte FRET kinase assay; calls only at 10 µM; 28% of 1,300 active;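 active = average inhibition of at least 50%, with Z-scores no higher than 3 in both the phospho-tyrosine peptide and fluorescence counterscreens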
* = called active by the depositor; i = inactive; x = not tested or not shown; + = active, no number; [ ] = remark or other dose.

SMILES	Mcl1 Noxa PPI	Hck-Nef inh	14-3-3 Bad PPI	Mcl1 Bid PPI	Biofilm kill mix	Mcl-1 Bim block	Hck Nef conf
Oc1ccc(/C=N/NC(=S)Nc2cccnc2)c(O)c1O	102.3*	100.0*	72.2*	-2.7	-6.0	x	+
CCOc1ccccc1NC(=O)COC(=O)c1cc[n+]([O-])cc1	-10.5	15.5	4.5	-14.2	9.1	x	x
CCN(C(=O)CCc1nc(-c2ccccc2F)no1)c1cc(OC)ccc1OC	-10.6	1.4	-13.1	-18.7	x	-4.0	x
OCCN(CC#CCn1c2ccccc2c2ccccc21)CCO	0.3	5.6	2.0	-11.0	25.0	x	x
O=C1/C(=C/c2ccco2)CCc2ccccc21	-7.8	100.1*	12.8	-72.6	-1.9	-1.0	i
COc1ccccc1NC(=O)c1cc2c(s1)-c1ccccc1S(=O)(=O)C2	-117.6	52.2*	-1.9	-52.8	20.8	x	i
Cc1ccc(-c2[nH]ncc2/C=N/n2c(C)nc3ccccc3c2=O)cc1	-24.2	60.0*	21.4	-7.7	17.5	x	i
CCOC(=O)c1ccc(S(=O)(=O)N2CCNCC2)cc1	10.6	-4.7	4.5	54.1*	x	-7.0	x
O=C(Nc1ccc2oc(=O)ccc2c1)c1ccc(-c2cccc(Cl)c2)o1	20.7	64.8*	92.1*	65.7*	29.3	x	i
O=C(CCCN1C(=O)/C(=C/c2ccco2)SC1=S)Nc1cccc(C(=O)O)c1	14.8	81.7*	6.2	-34.3	-1.6	x	i
O=C(Nc1cccc(-c2nc3ccccc3[nH]2)c1)c1cccc(NC(=O)c2ccco2)c1	2.8	73.6*	15.6	-60.4	x	-6.0	+
O=C(c1ccccc1F)N1CCN(Cc2ccccc2F)CC1	30.5	-17.5	37.4	59.4*	x	-3.0	x
CC(C)n1cnc2c(Nc3cccc(F)c3)nc(NCCO)nc21	-5.0	96.7*	-2.2	-70.4	13.5	x	+
COc1cc(OC)c(N(C)S(=O)(=O)c2cccc(C(=O)NC3=NCCS3)c2)cc1Cl	18.0	18.2	-8.4	-3.8	12.3	x	x
Cc1ccc(C(=O)Nc2cccc(C(F)(F)F)c2)cc1Nc1ncnc2nc[nH]c12	1.7	55.2*	-16.3	-11.8	16.0	x	i
O=C1c2cccnc2C(Nc2ccc(Cl)cc2)N1Cc1cccs1 (stereo not drawn)	5.2	22.0	-5.1	3.1	18.7	0.0	x
O=S(=O)(Nc1ccc(-c2nc3cccnc3s2)cc1)c1cc(F)ccc1F	11.1	115.3*	3.6	-12.9	18.9	x	x
O=C(O)[C@H]1CCCC[C@H]1C(=O)NCCc1ccccc1	-5.2	-2.0	-9.1	-1.2	x	0.0	x
CCCNc1nc2ccccc2c(=O)[nH]1	1.6	19.9	-19.1	-28.5	-2.0	-2.0	x
Cn1cc(SCC(=O)NCCc2ccccc2)c2ccccc21	6.6	22.2	-4.8	-18.4	3.5	-1.0	x
c1ccc(-c2nccc(-c3ccc(-n4cnc5ccccc54)cc3)n2)cc1	-117.4	101.8*	95.8*	54.8*	x	10.0	i
Cc1ccc(C(=O)Nc2cccc(C(F)(F)F)c2)cc1NC(=O)c1ccno1	5.6	74.9*	-2.4	-44.6	13.7	x	+
COc1cc2[nH]c(=O)n(CCC(=O)N3CCN(c4cccc(C)c4C)CC3)c(=O)c2cc1OC	21.4	74.1*	18.9	53.7*	x	-3.0	i
O=C(c1ccccc1)N1CCN(C(=O)c2ccccc2)CC1	29.4	5.2	-2.6	-7.6	11.6	0.0	x
COc1ccc([N+](=O)[O-])cc1NC(=O)N(C)Cc1ccco1	20.3	34.7	5.1	12.5	9.1	x	x
SMILES	Mcl1 Noxa PPI	Hck-Nef inh	14-3-3 Bad PPI	Mcl1 Bid PPI	Biofilm kill mix	Mcl-1 Bim block	Hck Nef conf
O=C(COC(=O)Cc1n[nH]c(=O)c2ccccc12)Nc1cccc(C(F)(F)F)c1	12.1	26.4	-16.1	7.6	2.8	0.0	x
COc1nc(Nc2nc3ccccc3c(=O)[nH]2)nc2ccc(C)cc12	-128.2	74.8*	48.1	-121.2	24.6	x	i
O=C1/C(=C/c2ccc([N+](=O)[O-])cc2)C=C(c2ccccc2)N1c1ccccc1	2.8	3.8	-0.1	-5.8	x	-1.0	x
Cc1ccc(-c2nnc(SCC(=O)Nc3sc(C)c(C)c3C#N)n2C)cc1	3.1	50.2*	45.7	12.6	8.6	-2.0	i
C=CCOc1ccc(Br)cc1/C=C1/SC(=Nc2ccc(C(=O)O)cc2)NC1=O	55.1*	58.7*	10.8	-15.9	11.0	-6.0	+
O=C(c1cc2c(s1)CCCC2)N1CCN(Cc2ccc3c(c2)OCO3)CC1	10.3	-0.6	41.7	24.3	x	1.0	x
Cc1cc2oc(C(=O)N(Cc3ccccc3)c3ccccn3)cc(=O)c2cc1Cl	3.4	23.0	-2.5	-5.8	15.3	x	x
COc1cc(NC(=S)Nc2cccc(C)n2)cc(OC)c1OC	17.8	96.7*	-13.5	-46.4	-15.8	1.0	i
Cc1ccc(C2=NC(=O)/C(=C/c3cc(O)c(O)c(Br)c3)S2)cc1	95.4*	50.1*	28.8	-3.8	3.9	1.0	+
Cc1cc(NC(=O)CSc2nnc(N)s2)c([N+](=O)[O-])cc1C	12.6	19.6	-2.1	-13.5	13.9	0.0	x
O=C(O)C1CSC(c2coc3ccccc3c2=O)N1 (stereo not drawn)	21.9	91.4*	4.6	-43.3	12.0	-4.0	+
O=C(NC1=NCCS1)c1ccccc1OCc1ccccc1Cl	1.2	6.0	1.0	-8.8	2.6	1.0	x
Cc1ccc(NC(=O)CCC(=O)N/N=C/c2cccs2)cc1C	-3.7	3.0	-2.8	3.1	3.6	-7.0	x
COc1ccc(NC(=O)Cn2cc(C#N)c3ccccc32)cc1	14.0	22.7	-14.6	-31.1	0.8	0.0	x
CC1=C(C#N)C(=O)NC(=O)/C1=C\c1ccc(-c2ccc(C)cc2[N+](=O)[O-])o1	94.5*	99.8*	47.9	75.2*	18.8	0.0	+
C=CCOC(=O)C1=C(C)NC(SCC(=O)NC(=O)OCC)=C(C#N)C1c1cccnc1 (stereo not drawn)	11.5	50.2*	-0.5	-5.3	x	0.0	i
O=C(Nc1ccccc1)C1=C[C@H](c2ccc3c(c2)OCO3)C[C@H](OCc2ccc(CO)cc2)O1	5.3	-17.7	1.9	-0.8	15.0	-1.0	x
N#Cc1c(-c2ccco2)nc(SCC(=O)Nc2cccc(Cl)c2)[nH]c1=O	40.2	56.2*	-1.8	18.9	x	1.0	+
COc1ccc(CCNC(=O)CCn2c(SCC#N)nc3ccccc3c2=O)cc1OC	3.0	1.0	6.6	16.2	x	-1.0	x
